Source: ChEMBL document CHEMBL4665845, “CRISPR-Cas9 Genome-Wide Knockout Screen Identifies Mechanism of Selective Activity of Dehydrofalcarinol in Mesenchymal Stem-like Triple-Negative Breast Cancer Cells” (2020)
The source made the active and inactive calls. The rule behind the calls is not given here.

Tests used:
BT-549 [1] = assay: Growth inhibition of human BT-549 cells after 48 hrs by SRB assay; type: functional
MDA-MB-231 [2] = assay: Growth inhibition of human MDA-MB-231 cells after 48 hrs by SRB assay; type: functional
Summary of the method: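 Cells were exposed to compound for 48 h, and growth was read by sulforhodamine B staining. TGI (total growth inhibition concentration, μM) was taken from concentration–response curves, n = 3, means ± SEM. MDA-MB-231 cells were grown in IMEM with 10% FBS at 37 °C in 5% CO2.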

Homo sapiens [3] = species on record: Homo sapiens; assay: Selectivity index, ratio of TGI for growth inhibitor of human BT-549 to TGI for growth inhibitor of human MDA-MB-231; type: functional
MDA-MB-231 [4] = assay: Cytotoxicity against human MDA-MB-231 cells assessed as reduction in cell viability at 0.03 to 3 uM after 48 hrs by SRB assay; type: functional, cell-based; conditions: dose microM 0.03-3, time 48.0 hrs
MDA-MB-453 [5] = assay: Cytotoxicity against human MDA-MB-453 cells assessed as reduction in cell viability at 0.03 to 3 uM after 48 hrs by SRB assay; type: functional, cell-based; conditions: dose microM 0.03-3, time 48.0 hrs
Homo sapiens [6] = species on record: Homo sapiens; assay: Selectivity index, ratio of LC50 for growth inhibitor of human MDA-MB-453 to LC50 for growth inhibitor of human MDA-MB-231; type: functional
Summary of the method: (§1)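 Selectivity index is the LC50 of the named TNBC line divided by the LC50 in MDA-MB-231 cells.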

MDA-MB-468 = assay: Growth inhibition of human MDA-MB-468 cells after 48 hrs by SRB assay; type: functional
MDA-MB-157 = assay: Growth inhibition of human MDA-MB-157 cells after 48 hrs by SRB assay; type: functional
Homo sapiens [7] = species on record: Homo sapiens; assay: Selectivity index, ratio of LC50 for growth inhibitor of human MDA-MB-468 to LC50 for growth inhibitor of human MDA-MB-231; type: functional; summary of the method: as §1
Homo sapiens [8] = species on record: Homo sapiens; assay: Selectivity index, ratio of LC50 for growth inhibitor of human BT-549 to LC50 for growth inhibitor of human MDA-MB-231; type: functional; summary of the method: as §1
HCC1806 = assay: Growth inhibition of human HCC1806 cells after 48 hrs by SRB assay; type: functional
Homo sapiens [9] = species on record: Homo sapiens; assay: Selectivity index, ratio of LC50 for growth inhibitor of human […] to LC50 for growth inhibitor of human MDA-MB-231; type: functional; summary of the method: as §1
Homo sapiens [10] = species on record: Homo sapiens; assay: Selectivity index, ratio of LC50 for growth inhibitor of human MDA-MB-157 to LC50 for growth inhibitor of human MDA-MB-231; type: functional; summary of the method: as §1
MDA-MB-453 [11] = assay: Growth inhibition of human MDA-MB-453 cells after 48 hrs by SRB assay; type: functional
MDA-MB-231 [12] = assay: Effect on P70S6K regulation in human MDA-MB-231 cells at 300 nM preincubated for 6 hrs followed FBS-stimulation and measured after 0.25 to 2 hrs by immunoblotting analysis; type: functional, cell-based; conditions: time hrs <=8
MDA-MB-453 [13] = assay: Cytotoxicity against human MDA-MB-453 cells assessed as reduction in cell viability at 0.03 to 3 uM after 48 hrs in presence of GW9662 by SRB assay; type: functional, cell-based; conditions: dose microM 0.03-3, time 48.0 hrs
MDA-MB-231 [14] = assay: Induction of cell cycle arret in human MDA-MB-231 cells assessed as G1 phase accumulation at LC50 concentration after 18 hrs by Krishan's staining based cell analyzer method; type: functional
Summary of the method: (§2)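 MDA-MB-231 cells were treated at the LC50 concentration for 18 h, and cell cycle distribution was then assessed.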

A673 = assay: Antiproliferative activity against human A673 cells assessed as reduction in cell viability after 48 hrs by SRB assay; type: functional, cell-based
MDA-MB-231 [15] = assay: Effect on Erk1/2 regulation in human MDA-MB-231 cells at 300 nM preincubated for 6 hrs followed FBS-stimulation and measured after 0.25 to 2 hrs by immunoblotting analysis; type: functional, cell-based; conditions: time hrs <=8
[16] = molecular target: Serine/threonine-protein kinase AKT (Homo sapiens) (UniProt P31751+Q9Y243+P31749); assay: Inhibition of phosphorylation of Akt at S473 residue in human MDA-MB-231 cells at 300 nM preincubated for 6 hrs followed FBS-stimulation and measured after 0.25 to 2 hrs by immunoblotting analysis; type: cell-based; conditions: time hrs <=8
[17] = Ratio of TGI for cytotoxicity against HSD17B11 siRNA knock-out human MDA-MB-231 cells to TGI for cytotoxicity against human MDA-MB-231 cells; type: functional
Summary of the method: (§3)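 MDA-MB-231 cells were reverse-transfected with HSD17B11 siRNA (12.5 nM final, 0.025% RNAiMAX, antibiotic-free medium) or mock for 48 h. Cells were then replated, allowed to attach for 4–6 h, and treated for 48 h. Read-out was SRB viability and TGI, n = 3. Knockdown vs mock was compared by paired two-tailed t-test.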

MDA-MB-231 [18] = assay: Induction of cell cycle arret in human MDA-MB-231 cells assessed as G2/M phase accumulation at LC50 concentration after 18 hrs by Krishan's staining based cell analyzer method; type: functional; summary of the method: as §2
MDA-MB-231 [19] = assay: Induction of cell cycle arret in human MDA-MB-231 cells assessed as S phase accumulation at LC50 concentration after 18 hrs by Krishan's staining based cell analyzer method; type: functional; summary of the method: as §2
[20] = molecular target: Ribosomal protein S6 kinase beta-1 (Homo sapiens) (UniProt P23443); assay: Inhibition of phosphorylation of P70S6K at T389 residue in human MDA-MB-231 cells at 300 nM preincubated for 6 hrs followed FBS-stimulation and measured after 0.25 to 2 hrs by immunoblotting analysis; type: cell-based; conditions: time hrs <=8
MDA-MB-231 [21] = assay: Cytotoxicity against CRISPR/Cas9-mediated HSD17B11 knock-out human MDA-MB-231 cells at 1 uM incubated for 2 weeks; type: functional, cell-based
Summary of the method: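 Doxycycline-inducible Cas9 MDA-MB-231 cells were transduced with the pooled Brunello sgRNA lentiviral library (0.005 μg/mL polybrene, 5 h), then selected in 1 μg/mL puromycin for 72 h. Cas9 was induced with 50 ng/mL doxycycline for 48 h. Cells were treated with 1 μM for 14 days, refreshing medium and compound every 3–4 days, and recovered 2 days before sgRNA sequencing. Enrichment was compared with input and vehicle.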

MDA-MB-231 [22] = assay: Cytotoxicity against human MDA-MB-231 cells assessed as reduction in cell viability at 0.03 to 3 uM after 48 hrs in presence of GW9662 by SRB assay; type: functional, cell-based; conditions: dose microM 0.03-3, time 48.0 hrs
SK-ES1 = assay: Antiproliferative activity against human SK-ES1 cells assessed as reduction in cell viability after 48 hrs by SRB assay; type: functional, cell-based
BT-549 [23] = assay: Cytotoxicity against human BT-549 cells over expressing HSD17B11 assessed as reduction in cell viability at 1 to 10 uM by SRB assay; type: functional, cell-based; conditions: dose microM 1-10
Summary of the method: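 BT-549 cells were transfected with a plasmid expressing HSD17B11-GFP from a constitutive CMV promoter, with mock-transfected cells as control. Overexpression was confirmed by immunoblot, and sensitivity was measured by SRB assay.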

RD = assay: Antiproliferative activity against human RDES cells assessed as reduction in cell viability after 48 hrs by SRB assay; type: functional, cell-based
TC-32 = assay: Antiproliferative activity against human TC-32 cells assessed as reduction in cell viability after 48 hrs by SRB assay; type: functional, cell-based
MDA-MB-231 [24] = assay: Cytotoxicity against human MDA-MB-231 cells harboring CRISPR/Cas9 assessed as reduction in cell viability at 300 nM by SRB assay; type: functional, cell-based
MDA-MB-231 [25] = assay: Effect on Akt regulation in human MDA-MB-231 cells at 300 nM preincubated for 6 hrs followed FBS-stimulation and measured after 0.25 to 2 hrs by immunoblotting analysis; type: functional, cell-based; conditions: time hrs <=8
[26] = molecular target: Mitogen-activated protein kinase; ERK1/ERK2 (Homo sapiens) (UniProt P27361+P28482); assay: Inhibition of phosphorylation of Erk1/2 in human MDA-MB-231 cells at 300 nM preincubated for 6 hrs followed FBS-stimulation and measured after 0.25 to 2 hrs by immunoblotting analysis; type: cell-based; conditions: time hrs <=8
MDA-MB-231 [27] = assay: Cytotoxicity against HSD17B11 siRNA knock-out human MDA-MB-231 cells assessed as reduction in cell viability at 300 nM incubated for 48 hrs by SRB assay; type: functional, cell-based; summary of the method: as §3
[28] = read-out: LC50 (the source's name)

Sequence of Ribosomal protein S6 kinase beta-1 (Homo sapiens) (P23443 whole entry, looked up): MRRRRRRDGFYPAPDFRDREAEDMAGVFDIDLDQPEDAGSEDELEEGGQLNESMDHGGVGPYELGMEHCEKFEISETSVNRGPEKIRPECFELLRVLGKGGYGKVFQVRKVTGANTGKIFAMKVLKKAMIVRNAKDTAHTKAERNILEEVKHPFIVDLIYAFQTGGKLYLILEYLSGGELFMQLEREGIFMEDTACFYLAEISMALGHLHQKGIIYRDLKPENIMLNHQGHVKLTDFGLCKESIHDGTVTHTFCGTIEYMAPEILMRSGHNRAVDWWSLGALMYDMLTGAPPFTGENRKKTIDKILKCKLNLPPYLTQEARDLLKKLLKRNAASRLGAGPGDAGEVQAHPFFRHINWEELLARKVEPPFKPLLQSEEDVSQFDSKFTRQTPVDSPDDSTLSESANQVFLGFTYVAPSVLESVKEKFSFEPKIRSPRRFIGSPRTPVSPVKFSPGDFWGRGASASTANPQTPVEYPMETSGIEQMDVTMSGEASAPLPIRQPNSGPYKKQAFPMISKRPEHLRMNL
Sequence of Mitogen-activated protein kinase; ERK1/ERK2 (Homo sapiens) (P27361 whole entry, looked up): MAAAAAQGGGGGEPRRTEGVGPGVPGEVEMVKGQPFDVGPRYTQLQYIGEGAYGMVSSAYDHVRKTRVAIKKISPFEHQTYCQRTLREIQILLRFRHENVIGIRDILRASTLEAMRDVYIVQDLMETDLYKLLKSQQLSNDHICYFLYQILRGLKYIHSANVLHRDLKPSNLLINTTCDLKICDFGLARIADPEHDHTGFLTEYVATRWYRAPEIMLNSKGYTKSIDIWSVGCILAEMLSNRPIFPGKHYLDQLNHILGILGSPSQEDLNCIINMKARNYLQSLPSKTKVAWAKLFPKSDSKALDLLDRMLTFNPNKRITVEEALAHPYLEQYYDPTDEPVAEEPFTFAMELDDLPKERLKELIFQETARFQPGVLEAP
Sequence of Mitogen-activated protein kinase; ERK1/ERK2 (Homo sapiens) (P28482 whole entry, looked up): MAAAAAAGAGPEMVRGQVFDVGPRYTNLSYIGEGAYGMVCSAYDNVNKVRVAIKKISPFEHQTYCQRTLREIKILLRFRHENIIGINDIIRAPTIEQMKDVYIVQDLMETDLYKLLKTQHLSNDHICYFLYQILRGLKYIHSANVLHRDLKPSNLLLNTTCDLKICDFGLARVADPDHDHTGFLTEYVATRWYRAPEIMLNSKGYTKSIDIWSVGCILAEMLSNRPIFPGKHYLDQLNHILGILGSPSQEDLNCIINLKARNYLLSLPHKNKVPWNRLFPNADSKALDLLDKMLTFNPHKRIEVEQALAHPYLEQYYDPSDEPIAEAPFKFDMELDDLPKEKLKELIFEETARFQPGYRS
Sequence of Serine/threonine-protein kinase AKT (Homo sapiens) (P31749 whole entry, looked up): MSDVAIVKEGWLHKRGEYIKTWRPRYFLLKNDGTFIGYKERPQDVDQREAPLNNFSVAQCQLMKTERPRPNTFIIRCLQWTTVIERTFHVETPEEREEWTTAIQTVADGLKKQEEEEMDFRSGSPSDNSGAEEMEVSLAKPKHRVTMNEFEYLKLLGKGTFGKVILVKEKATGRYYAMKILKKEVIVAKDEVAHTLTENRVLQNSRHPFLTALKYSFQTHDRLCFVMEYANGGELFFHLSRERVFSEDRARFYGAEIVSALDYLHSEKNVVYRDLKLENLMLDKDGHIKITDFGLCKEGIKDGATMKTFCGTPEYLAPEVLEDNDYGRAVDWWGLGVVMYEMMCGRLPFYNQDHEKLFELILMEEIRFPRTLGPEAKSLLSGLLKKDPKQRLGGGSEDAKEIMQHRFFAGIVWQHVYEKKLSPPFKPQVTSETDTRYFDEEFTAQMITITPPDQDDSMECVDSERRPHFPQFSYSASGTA
Sequence of Serine/threonine-protein kinase AKT (Homo sapiens) (P31751 whole entry, looked up): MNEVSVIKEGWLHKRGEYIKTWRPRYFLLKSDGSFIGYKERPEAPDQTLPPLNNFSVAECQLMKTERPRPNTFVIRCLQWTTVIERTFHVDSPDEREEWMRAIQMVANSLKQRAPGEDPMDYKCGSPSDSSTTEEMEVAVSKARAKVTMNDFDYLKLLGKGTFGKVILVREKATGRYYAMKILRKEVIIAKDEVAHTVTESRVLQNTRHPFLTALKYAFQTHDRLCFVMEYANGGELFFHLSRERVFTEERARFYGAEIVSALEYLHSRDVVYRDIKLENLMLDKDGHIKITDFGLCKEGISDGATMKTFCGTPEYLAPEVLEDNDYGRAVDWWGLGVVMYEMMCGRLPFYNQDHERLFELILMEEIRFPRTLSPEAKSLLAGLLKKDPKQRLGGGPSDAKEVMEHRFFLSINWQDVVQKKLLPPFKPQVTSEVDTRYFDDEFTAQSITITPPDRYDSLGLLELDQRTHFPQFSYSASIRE
Sequence of Serine/threonine-protein kinase AKT (Homo sapiens) (Q9Y243 whole entry, looked up): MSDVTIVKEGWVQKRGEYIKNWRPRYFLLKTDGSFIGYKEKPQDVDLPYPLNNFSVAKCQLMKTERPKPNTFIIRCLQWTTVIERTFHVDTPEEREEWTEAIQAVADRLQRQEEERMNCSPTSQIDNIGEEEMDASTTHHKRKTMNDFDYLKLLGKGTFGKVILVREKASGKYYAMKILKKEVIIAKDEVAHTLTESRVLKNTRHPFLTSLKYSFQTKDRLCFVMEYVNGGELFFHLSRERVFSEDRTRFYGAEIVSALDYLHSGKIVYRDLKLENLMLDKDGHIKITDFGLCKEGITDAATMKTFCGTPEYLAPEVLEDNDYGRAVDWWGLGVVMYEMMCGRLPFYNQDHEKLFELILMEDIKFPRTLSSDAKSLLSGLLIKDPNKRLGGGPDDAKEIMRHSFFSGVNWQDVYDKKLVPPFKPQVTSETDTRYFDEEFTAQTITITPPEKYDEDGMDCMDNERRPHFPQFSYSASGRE

C=CCCCCC(O)/C=C/C#CC#CC(O)CC (mixture of isomers)
TGI (BT-549 [1]): > 10000 nM
TGI (MDA-MB-231 [2]): 4800 nM

C=CCCC/C=C\[C@H](O)C#CC#C[C@H](O)C=C
TGI (BT-549 [1]): 29000 nM
Selectivity Index (Homo sapiens [3]): 2.4
TGI (MDA-MB-231 [2]): 12000 nM

C=CCCCCCC(O)/C=C/C#CC#C[C@@H](O)C=C (single isomer, unassigned) [DENDROARBOREOL B]
TGI (BT-549 [1]): 1100 nM
Selectivity Index (Homo sapiens [3]): 6.9
TGI (MDA-MB-231 [2]): 160 nM

O=C(Nc1ccccc1)c1cc([N+](=O)[O-])ccc1Cl
Activity (MDA-MB-231 [4]): inactive
Activity (MDA-MB-453 [5]): inactive

C=CCCC/C=C\C(C#CC#C[C@H](O)C=C)OC(C)=O (some centres not stated)
TGI (BT-549 [1]): 2000 nM
Selectivity Index (Homo sapiens [3]): 0.8
TGI (MDA-MB-231 [2]): 2500 nM

C=CCCCC/C=C\CC#CC#C[C@@H](O)C=C
RatioLC50 (Homo sapiens [6]): 47
GI50 (MDA-MB-468): 1300 nM
TGI (MDA-MB-468): 3100 nM
CC50 (MDA-MB-468; [28]): 5400 nM
GI50 (MDA-MB-157): 190 nM
TGI (MDA-MB-157): 300 nM
CC50 (MDA-MB-157; [28]): 510 nM
RatioLC50 (Homo sapiens [7]): 26
GI50 (BT-549 [1]): 390 nM
TGI (BT-549 [1]): 850 nM
CC50 (BT-549 [1]; [28]): 1900 nM
RatioLC50 (Homo sapiens [8]): 9
GI50 (HCC1806): 390 nM
TGI (HCC1806): 880 nM
CC50 (HCC1806; [28]): 1900 nM
Selectivity Index (Homo sapiens [3]): 4.7
RatioLC50 (Homo sapiens [9]): 9
RatioLC50 (Homo sapiens [10]): 2.4
GI50 (MDA-MB-453 [11]): 1700 nM
TGI (MDA-MB-453 [11]): 5100 nM
CC50 (MDA-MB-453 [11]; [28]): 9800 nM
GI50 (MDA-MB-231 [2]): 74 nM
TGI (MDA-MB-231 [2]): 120 nM
CC50 (MDA-MB-231 [2]; [28]): 210 nM

C=CCCCCC/C=C\CC#CC#CC(O)C=C (mixture of isomers)
Activity (MDA-MB-231 [12]): inactive
Activity (MDA-MB-453 [13]): Active
Activity (MDA-MB-231 [14]): inactive
Activity (A673): Active
Activity (MDA-MB-231 [15]): inactive
inhibition [16]: inactive
Ratio [17]: 1.7
Activity (MDA-MB-231 [18]): inactive
Activity (MDA-MB-231 [19]): inactive
inhibition [20]: inactive
Activity (MDA-MB-231 [21]): inactive
Activity (MDA-MB-231 [22]): Active
Activity (SK-ES1): Active
Activity (BT-549 [23]): inactive
Activity (RD): Active
Activity (TC-32): Active
Activity (MDA-MB-231 [24]): Active
Activity (MDA-MB-231 [25]): inactive
inhibition [26]: inactive
Activity (MDA-MB-231 [27]): inactive
